Values after ≈ are worked out from the molar mass of the structure shown.
What was measured:
Assay type in all cases: functional
[1] = tested on: Escherichia coli; test: Bacteriostatic activity against Escherichia coli K-12 DM4100
Method in brief: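 MIC by broth dilution: E. coli K-12 DM4100 at 10^4 to 10^5 cells/ml in LB liquid medium with serial 2-fold dilutions of quinolone, incubated at 37°C. Drug stock dilutions made in sterile distilled water.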

[2] = tested on: Escherichia coli; test: Bactericidal activity against Escherichia coli K-12 DM4100 after 2 hrs in presence of protein synthesis inhibitor chloramphenicol treated 10 mins before compound challenge
Method in brief: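 Midlog E. coli grown aerobically at 37°C in LB. Chloramphenicol added to 20 μg/ml 10 min before quinolone, then 2 h further incubation. Cells diluted in growth medium and plated on drug-free agar, then incubated overnight at 37°C for CFU counts. Percent survival is relative to CFU at quinolone addition.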

[3] = tested on: Escherichia coli; test: Ratio of LD99 for Escherichia coli K-12 DM4100 to MIC for Escherichia coli K-12 DM4100
Method in brief: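 MIC: 10^4 to 10^5 cells/ml incubated at 37°C in LB broth with serial 2-fold quinolone dilutions. Lethality: midlog cultures grown aerobically at 37°C and exposed to quinolone for 2 h, then plated on drug-free agar overnight for CFU. Survival is expressed as percent of CFU at drug addition.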

Structure (SMILES)	MIC [1] [µg/mL]	LD99 [2] [µg/mL]	Ratio [3]
C[C@H]1COc2c(N3CCN(C)CC3)c(F)cc3c(=O)c(C(=O)O)cn1c23.C[C@H]1COc2c(N3CCN(C)CC3)c(F)cc3c(=O)c(C(=O)O)cn1c23.O [LEVOFLOXACIN]	0.2	0.8	4
CCC1CN(c2c(F)cc3c(=O)c(C(=O)O)cn4c3c2OC[C@@H]4C)CCN1 (stereo not given in full)	0.25 (≈ 0.666 µM)	0.5	2
C[C@H]1COc2c(C3(N)CC3)c(F)cc3c(=O)c(C(=O)O)cn1c23 [PAZUFLOXACIN]	0.02 (≈ 0.0628 µM)	0.08	4
COc1c(N2CCN(C)CC2)c(F)cc2c(=O)c(C(=O)O)cn(C3CC3)c12	0.062 (≈ 0.165 µM)	0.2	3.2
CCN1CCN(c2c(F)cc3c(=O)c(C(=O)O)cn(C4CC4)c3c2OC)CC1	0.1 (≈ 0.257 µM)	0.14	1.4
COc1c(N2CCNC(C)C2)c(F)cc2c(=O)c(C(=O)O)cn(C3CC3)c12 (stereo not given) [GATIFLOXACIN]	0.04 (≈ 0.107 µM)	0.2	5
CC1CN(c2c(F)cc3c(=O)c(C(=O)O)cn4c3c2OC[C@@H]4C)CCN1 (stereo not given in full)	0.31 (≈ 0.858 µM)	0.74	2.4
CCN1CCN(c2c(F)cc3c(=O)c(C(=O)O)cn4c3c2OC[C@@H]4C)CC1	0.75 (≈ 2 µM)	1.5	2
COc1c(N2CCNCC2)c(F)cc2c(=O)c(C(=O)O)cn(C3CC3)c12	0.031 (≈ 0.0858 µM)	0.04	1.3
C[C@H]1COc2c(N3C[C@@H]4CCCN[C@@H]4C3)c(F)cc3c(=O)c(C(=O)O)cn1c23	0.125 (≈ 0.323 µM)	0.25	2
CN1CCN(c2c(F)cc3c(=O)c(C(=O)O)cn4c3c2OCN4C)CC1 [MARBOFLOXACIN]	0.02 (≈ 0.0552 µM)	0.06	3
C[C@H]1COc2c(N3CCNCC3)c(F)cc3c(=O)c(C(=O)O)cn1c23 [N-DESMETHYL LEVOFLOXACIN]	1 (≈ 2.88 µM)	1.2	1.2
COc1c(N2C[C@@H]3CCCN[C@@H]3C2)c(F)cc2c(=O)c(C(=O)O)cn(C3CC3)c12 [MOXIFLOXACIN]	0.125 (≈ 0.311 µM)	0.5	4
CN1CCN(c2c(F)cc3c(=O)c(C(=O)O)cn4c3c2SCC4)CC1 [RUFLOXACIN]	1 (≈ 2.75 µM)	7	7
CCC1CN(c2c(F)cc3c(=O)c(C(=O)O)cn(C4CC4)c3c2OC)CCN1 (stereo not given)	0.16 (≈ 0.411 µM)	0.8	5
